Measured values: ChEMBL document CHEMBL3045116, “Synthesis and biological evaluation of 2-(5-substituted-1-((diethylamino)methyl)-2-oxoindolin-3-ylidene)-N-substituted-hydrazinecarbothioamides” (Med Chem Res, 2013)
pEC50, pIC50: −log10 of the molar value.

Assays:
[1] = test system: Bacillus subtilis; assay: Antibacterial activity against Bacillus subtilis assessed as growth inhibition at 50 ug/ml by cup-plate method (reference value: 8 to 10 mm); format: functional; conditions: read-out: DIZ
[2] = Cytotoxicity against Homo sapiens (human) HEL cells assessed as change in cellular morphology; format: cell-based
[3] = test system: Candida albicans; assay: Antifungal activity against Candida albicans assessed as growth inhibition at 50 ug/ml by cup-plate method (reference value: 8 to 10 mm); format: functional; conditions: read-out: DIZ
[4] = test system: Respiratory syncytial virus; assay: Antiviral activity against Respiratory syncytial virus infected human HeLa cells assessed as reduction of virus-induced cytopathic effect after 3 days by colorimetric formazan-based MTS assay; format: functional, organism-based; conditions: 72 h
Outline: (§1)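 Confluent cell monolayers were infected with 100 CCID50 of virus, and serial dilutions of compound were added at the time of infection.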

[5] = test system: Proteus vulgaris; assay: Antibacterial activity against Proteus vulgaris assessed as growth inhibition at 50 ug/ml by cup-plate method (reference value: 8 to 10 mm); format: functional; conditions: read-out: DIZ
[6] = test system: Influenza A virus H3N2; assay: Antiviral activity against Influenza A virus H3N2 infected MDCK cells assessed as reduction of virus-induced cytopathic effect after 3 days by colorimetric formazan-based MTS assay; format: functional, organism-based; conditions: 72 h; outline: as §1
[7] = test system: Feline infectious peritonitis virus; assay: Antiviral activity against Feline Infectious peritonitis virus infected cat CRFK cells assessed as reduction of virus-induced cytopathic effect after 3 days by colorimetric formazan-based MTS assay; format: functional, organism-based; conditions: Alphacoronavirus 1, CRFK, 72 h; outline: as §1
[8] = test system: CCRF-CEM; assay: Cytotoxicity against Homo sapiens (human) CEM cells assessed as growth inhibition after 72 hr by coulter counter analysis; format: functional, cell-based
Outline: (§2)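 Cells in growth medium were allowed to proliferate with variable compound amounts at 37 °C in a humidified CO2 atmosphere. Incubation ran 48 h for L1210, 72 h for CEM and 96 h for HeLa. Cells were then counted with a Coulter counter.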

[9] = test system: Coxsackievirus B4; assay: Antiviral activity against Human coxsackievirus B4 infected human HeLa cells assessed as reduction of virus-induced cytopathic effect after 3 days by colorimetric formazan-based MTS assay; format: functional, organism-based; conditions: Enterovirus B, 72 h; outline: as §1
[10] = test system: Human alphaherpesvirus 2; assay: Antiviral activity against Human herpesvirus 2 strain G infected human HEL cells assessed as reduction of virus-induced cytopathic effect after 3 days by colorimetric formazan-based MTS assay; format: functional, organism-based; conditions: Human alphaherpesvirus 2, strain G, 72 h; outline: as §1
[11] = test system: Klebsiella pneumoniae; assay: Antibacterial activity against Klebsiella pneumoniae assessed as growth inhibition at 50 ug/ml by cup-plate method (reference value: 8 to 10 mm); format: functional; conditions: read-out: DIZ
[12] = test system: Human respirovirus 3; assay: Antiviral activity against Human parainfluenza virus 3 infected African green monkey Vero cells assessed as reduction of virus-induced cytopathic effect after 3 days by colorimetric formazan-based MTS assay; format: functional, organism-based; conditions: Human respirovirus 3, Vero, 72 h
Outline: (§3)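 Cells grown to confluency in 96-well plates ([…], Vero for lines 9–10) were infected with 100 CCID50 of virus, and serial compound dilutions were added at infection. Plates were incubated at 37 °C for 3 days, until complete CPE appeared in untreated virus controls.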

[13] = Inhibition of beta lactamase assessed as time for decolorization of iodine (reference value: 79.5 secs)
[14] = test system: Felid alphaherpesvirus 1; assay: Antiviral activity against Felid herpesvirus 1 infected cat CRFK cells assessed as reduction of virus-induced cytopathic effect after 3 days by colorimetric formazan-based MTS assay; format: functional, organism-based; conditions: Felid alphaherpesvirus 1, CRFK, 72 h; outline: as §3
[15] = test system: Aspergillus niger; assay: Antifungal activity against Aspergillus niger assessed as growth inhibition at 50 ug/ml by cup-plate method (reference value: 8 to 10 mm); format: functional; conditions: read-out: DIZ
[16] = test system: Staphylococcus aureus; assay: Antibacterial activity against Staphylococcus aureus assessed as growth inhibition at 50 ug/ml by cup-plate method (reference value: 8 to 10 mm); format: functional; conditions: read-out: DIZ
[17] = test system: Influenza B virus; assay: Antiviral activity against Influenza B virus infected in MDCK cells assessed as reduction of virus-induced cytopathic effect after 3 days by colorimetric formazan-based MTS assay; format: functional, organism-based; conditions: 72 h; outline: as §1
[18] = test system: Vesicular stomatitis virus; assay: Antiviral activity against Vesicular stomatitis virus infected human HeLa cells assessed as reduction of virus-induced cytopathic effect after 3 days by colorimetric formazan-based MTS assay; format: functional, organism-based; conditions: 72 h; outline: as §1
[19] = test system: Human alphaherpesvirus 1; assay: Antiviral activity against acyclovir-resistant thymidine kinase negative Human herpesvirus 1 strain KOS infected human HEL cells assessed as reduction of virus-induced cytopathic effect after 3 days by colorimetric formazan-based MTS assay; format: functional, organism-based; conditions: Human alphaherpesvirus 1, KOS, 72 h; outline: as §1
[20] = test system: Escherichia coli; assay: Antibacterial activity against Escherichia coli assessed as growth inhibition at 50 ug/ml by cup-plate method (reference value: 8 to 10 mm); format: functional; conditions: read-out: DIZ
[21] = test system: L1210; assay: Cytotoxicity against Mus musculus (mouse) L1210 cells assessed as growth inhibition after 48 hr by coulter counter analysis; format: functional, cell-based; conditions: L1210, 48 h; outline: as §2
[22] = test system: Coxsackievirus B4; assay: Antiviral activity against Human coxsackievirus B4 infected African green monkey Vero cells assessed as reduction of virus-induced cytopathic effect after 3 days by colorimetric formazan-based MTS assay; format: functional, organism-based; conditions: Enterovirus B, 72 h; outline: as §1
[23] = test system: Punta Toro virus; assay: Antiviral activity against Punta Toro virus infected in African green monkey Vero cells assessed as reduction of virus-induced cytopathic effect after 3 days by colorimetric formazan-based MTS assay; format: functional, organism-based; conditions: 72 h; outline: as §1
[24] = (§4) Cytotoxicity against Homo sapiens (human) HeLa cells assessed as change in cellular morphology; format: cell-based; conditions: HeLa cells
Outline: (§5)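 Uninfected cells were exposed to compound in parallel with the antiviral cultures. The read-out is the minimum cytotoxic concentration that causes a microscopically detectable alteration of normal cell morphology.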

[25] = test system: HeLa; assay: as §4; format: cell-based; conditions: hela; outline: as §5
[26] = test system: Influenza A virus; assay: Antiviral activity against Unidentified Influenza A virus (H1N1) infected MDCK cells assessed as reduction of virus-induced cytopathic effect after 3 days by colorimetric formazan-based MTS assay; format: functional, organism-based; conditions: 72 h; outline: as §1
[27] = test system: Salmonella typhi; assay: Antibacterial activity against Salmonella enterica subsp. enterica serovar Typhi assessed as growth inhibition at 50 ug/ml by cup-plate method (reference value: 8 to 10 mm); format: functional; conditions: read-out: DIZ
[28] = test system: Vesicular stomatitis virus; assay: Antiviral activity against Vesicular stomatitis virus infected human HEL cells assessed as reduction of virus-induced cytopathic effect after 3 days by colorimetric formazan-based MTS assay; format: functional, organism-based; conditions: 72 h; outline: as §1
[29] = test system: Respirovirus muris; assay: Antiviral activity against Sendai virus infected African green monkey Vero cells assessed as reduction of virus-induced cytopathic effect after 3 days by colorimetric formazan-based MTS assay; format: functional, organism-based; conditions: 72 h
[30] = test system: Vaccinia virus; assay: Antiviral activity against Vaccinia virus infected human HEL cells assessed as reduction of virus-induced cytopathic effect after 3 days by colorimetric formazan-based MTS assay; format: functional, organism-based; conditions: Orthopoxvirus vaccinia, 72 h; outline: as §1
[31] = Cytotoxicity against Chlorocebus aethiops (African green monkey) Vero cells assessed as change in cellular morphology; format: cell-based; conditions: chlorocebus sabaeus
[32] = test system: Human alphaherpesvirus 1; assay: Antiviral activity against Human herpesvirus 1 strain KOS infected human HEL cells assessed as reduction of virus-induced cytopathic effect after 3 days by colorimetric formazan-based MTS assay; format: functional, organism-based; conditions: Human alphaherpesvirus 1, KOS, 72 h; outline: as §1
[33] = Inhibition of beta lactamase assessed as increase in time taken for iodine decolorization relative to control; parameters: concentration or dose not given beside the values; conditions: concentration not given here
[34] = Cytotoxicity against Felis catus (cat) CRFK cells assessed as change in cellular morphology; format: cell-based; conditions: crfk; outline: as §5
[35] = test system: Mammalian orthoreovirus 1; assay: Antiviral activity against Mammalian orthoreovirus 1 infected African green monkey Vero cells assessed as reduction of virus-induced cytopathic effect after 3 days by colorimetric formazan-based MTS assay; format: functional, organism-based; conditions: Mammalian orthoreovirus 1, Vero, 72 h; outline: as §3
[36] = (§6) Cytotoxicity against MDCK cells assessed as change in cellular morphology; format: cell-based, Canis lupus familiaris; conditions: dog, MDCK cells; outline: as §5
[37] = test system: MDCK; assay: as §6; format: cell-based, Canis lupus familiaris; conditions: dog, mdck; outline: as §5

## CCN(CC)CN1C(=O)/C(=N/NC(=S)Nc2ccccc2)c2cc(Cl)ccc21
[1]
  zone of inhibition at 50 µg/mL: 11 mm
[2]
  MCC: 100 µM
[3]
  zone of inhibition at 50 µg/mL: 21 mm
[4]
  pEC50: < 4.70
[5]
  zone of inhibition at 50 µg/mL: 21 mm
[6]
  pEC50: < 6.10
[7]
  pEC50: < 5.40
[8]
  pIC50: 4.40
[9]
  pEC50: < 4.70
[10]
  pEC50: < 4.70
[11]
  zone of inhibition at 50 µg/mL: 11 mm
[12]
  pEC50: < 4.70
[13]
  TIME: 0.0434 h
[14]
  pEC50: < 5.40
[15]
  zone of inhibition at 50 µg/mL: 11 mm
[16]
  zone of inhibition at 50 µg/mL: 11 mm
[17]
  pEC50: < 6.10
[18]
  pEC50: < 4.70
[19]
  pEC50: < 4.70
[20]
  zone of inhibition at 50 µg/mL: 11 mm
[21]
  pIC50: 4.31
[22]
  pEC50: < 4.70
[23]
  pEC50: < 4.70
[24]
  MCC: ≥ 20 µM
[25]
  CC50: 13.5 µM
[26]
  pEC50: < 6.10
[27]
  zone of inhibition at 50 µg/mL: 11 mm
[28]
  pEC50: < 4.70
[29]
  pEC50: < 4.70
[30]
  pEC50: < 4.70
[31]
  MCC: 100 µM
[32]
  pEC50: < 4.70
[33]
  inhibition: 49.2%
[34]
  CC50: 6.9 µM
[35]
  pEC50: < 4.70
[36]
  MCC: ≥ 800 nM
[37]
  CC50: 3000 nM
